Key:
Liver = test: Drug uptake in Kunming mouse liver assessed as naproxen level at dose equivalent to 10 mg/kg, iv of naproxen administered as single dose measured by HPLC analysis; type: ADME, organism-based; set-up: dose 10 mg/kg, route intravenous; conditions: in vivo
Heart = test: Drug uptake in Kunming mouse heart assessed as naproxen level at dose equivalent to 10 mg/kg, iv of naproxen administered as single dose measured by HPLC analysis; type: ADME, organism-based; set-up: dose 10 mg/kg, route intravenous; conditions: in vivo
[1] = Metabolic stability in mouse plasma assessed as half life at 250 umol/mL by HPLC analysis; type: ADME, cell-free
Summary of the method: (§1)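 Mouse plasma, diluted with two volumes of water, or brain homogenate (1:5 w/v in cold pH 7.4 phosphate buffer) was spiked with methanol stock (1:4 v/v) and incubated at 37 °C. Aliquots taken at 0–90 min were quenched with acetonitrile and centrifuged. Remaining prodrug was measured by HPLC-UV at 238 nm. Rate constant came from ln(peak area) regression against time, and half-life followed from it.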

Plasma [2] = test: AUC (0 to t) in Kunming mouse plasma at dose equivalent to 10 mg/kg, iv of naproxen administered as single dose; type: ADME, organism-based; set-up: dose 10 mg/kg, route intravenous; conditions: in vivo
[3] = Chemical stability of the compound in phosphate buffer at pH 7.4 assessed as first order rate constant of compound disappearance at 250 umol/mL by HPLC analysis; type: physicochemical
Summary of the method: (§2)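 Each compound, added as methanol stock, was incubated in phosphate buffer at pH 2.5, 5.0, 7.4 or 8.0 (1:4 v/v) at 37 °C. Samples were taken at 0, 1, 3, 6, 12 and 24 h. Remaining ester was measured by HPLC-UV at 238 nm on C18 with methanol-water 80:20. The pseudo-first-order rate constant came from linear regression of ln(peak area) against time, and half-life followed from it.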

Plasma [4] = test: Metabolic stability in mouse plasma assessed as first order rate constant of compound disappearance at 250 umol/mL by HPLC analysis; type: ADME, cell-free; summary of the method: as §1
Kidney = test: Drug uptake in Kunming mouse kidney assessed as naproxen level at dose equivalent to 10 mg/kg, iv of naproxen administered as single dose measured by HPLC analysis; type: ADME, organism-based; set-up: dose 10 mg/kg, route intravenous; conditions: in vivo
Muscle tissue = test: Drug uptake in Kunming mouse muscle assessed as naproxen level at dose equivalent to 10 mg/kg, iv of naproxen administered as single dose measured by HPLC analysis; type: ADME, organism-based; set-up: dose 10 mg/kg, route intravenous; conditions: in vivo
[5] = Chemical stability of the compound in phosphate buffer at pH 8.0 assessed as first order rate constant of compound disappearance at 250 umol/mL by HPLC analysis; type: physicochemical; summary of the method: as §2
[6] = Metabolic stability in mouse brain homogenate assessed as half life at 250 umol/mL by HPLC analysis; type: ADME, tissue-based; summary of the method: as §1
[7] = Chemical stability of the compound in phosphate buffer at pH 2.5 assessed as half life at 250 umol/mL by HPLC analysis; type: physicochemical; summary of the method: as §2
[8] = Chemical stability of the compound in phosphate buffer at pH 7.4 assessed as half life at 250 umol/mL by HPLC analysis; type: physicochemical; summary of the method: as §2
[9] = Chemical stability of the compound in phosphate buffer at pH 5 assessed as first order rate constant of compound disappearance at 250 umol/mL by HPLC analysis; type: physicochemical; summary of the method: as §2
[10] = Chemical stability of the compound in phosphate buffer at pH 8.0 assessed as half life at 250 umol/mL by HPLC analysis; type: physicochemical; summary of the method: as §2
Brain [11] = test: AUC (0 to t) in Kunming mouse brain at dose equivalent to 10 mg/kg, iv of naproxen administered as single dose; type: ADME, organism-based; set-up: dose 10 mg/kg, route intravenous; conditions: in vivo
[12] = Chemical stability of the compound in phosphate buffer at pH 5 assessed as half life at 250 umol/mL by HPLC analysis; type: physicochemical; summary of the method: as §2
Brain [13] = test: Metabolic stability in mouse brain homogenate assessed as first order rate constant of compound disappearance at 250 umol/mL by HPLC analysis; type: ADME, tissue-based; summary of the method: as §1
Brain [14] = test: Prodrug conversion in mouse brain homogenate assessed as naproxen release at 250 uM/mL by HPLC analysis; type: ADME, tissue-based; conditions: in vitro, TDE = time-dependent effect
Summary of the method: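 Prodrugs were incubated at 37 °C for up to 90 min in mouse brain homogenate (1:5 w/v in pH 7.4 phosphate buffer). […] Peak areas were normalised to the reference prodrug peak at 15 min, SD n = 3.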

Plasma [15] = test: Prodrug conversion in Kunming mouse plasma assessed as compound hydrolysis to naproxen at dose equivalent to 10 mg/kg, iv of naproxen measured by HPLC analysis; type: ADME, organism-based; set-up: dose 10 mg/kg, route intravenous; conditions: in vivo
[16] = Chemical stability of the compound in phosphate buffer at pH 2.5 assessed as first order rate constant of compound disappearance at 250 umol/mL by HPLC analysis; type: physicochemical; summary of the method: as §2
in vivo [17] = conditions: Kunming, mouse, brain, iv, 10 mg/kg
in vivo [18] = conditions: Kunming, mouse, brain, iv, 10 mg/kg; remark: listed apart in the source
in vivo [19] = conditions: Kunming, mouse, brain, iv, 10 mg/kg; remark: listed apart in the source

Drug uptake (Liver)	Drug uptake (Heart)	half-life at 250 umol/mL [1] [h]	AUCt (Plasma [2]) [µg/min/mL]	Activity [3] [×10⁻² /hr]	Activity (Plasma [4]) [×10⁻² /min]	Drug uptake (Kidney)	Drug uptake (Muscle tissue)	Activity [5] [×10⁻² /hr]	half-life at 250 umol/mL [6] [h]	half-life at 250 umol/mL [7] [h]	half-life at 250 umol/mL [8] [h]	Activity [9] [×10⁻² /hr]	half-life at 250 umol/mL [10] [h]	AUCt (Brain [11]) [µg·min/g]	half-life at 250 umol/mL [12] [h]	Activity (Brain [13]) [×10⁻² /min]	Drug metabolism (Brain [14])	Drug metabolism (Plasma [15])	Activity [16] [×10⁻² /hr]	Structure (SMILES)	also measured
Active	Active	0.657	12914.16	2.55	1.77	Active	Active	2.77	0.243	16	27.2	2.95	25	4716.88	23.5	4.74	tde	Active	4.34	CCSS/C(CCOC(=O)[C@@H](C)c1ccc2cc(OC)ccc2c1)=C(/C)N(C=O)CC(=O)OC[C@H]1O[C@H](O)[C@H](O)[C@@H](O)[C@@H]1O	
Active	Active	0.792	16185.44	1.36	1.46	Active	Active	2.42	0.343	21.7	51	2.04	28.6	6140.77	34	3.37	tde	Active	3.19	COc1ccc2cc([C@H](C)C(=O)OCC/C(SSC(C)C)=C(\C)N(C=O)CC(=O)OC[C@H]3O[C@H](O)[C@H](O)[C@@H](O)[C@@H]3O)ccc2c1	

More lines, now with the values behind:

Structure (SMILES)	Drug uptake (Liver)	Drug uptake (Heart)	half-life at 250 umol/mL [1] [h]	AUCt (Plasma [2]) [µg/min/mL]	Activity [3] [×10⁻² /hr]	Activity (Plasma [4]) [×10⁻² /min]	Drug uptake (Kidney)	Drug uptake (Muscle tissue)	Activity [5] [×10⁻² /hr]	half-life at 250 umol/mL [6] [h]	half-life at 250 umol/mL [7] [h]	half-life at 250 umol/mL [8] [h]	Activity [9] [×10⁻² /hr]	half-life at 250 umol/mL [10] [h]	AUCt (Brain [11]) [µg·min/g]	half-life at 250 umol/mL [12] [h]	Activity (Brain [13]) [×10⁻² /min]	Drug metabolism (Brain [14])	Drug metabolism (Plasma [15])	Activity [16] [×10⁻² /hr]	also measured
COc1ccc2cc([C@H](C)C(=O)OC[C@H]3O[C@H](O)[C@H](O)[C@@H](O)[C@@H]3O)ccc2c1	Active	Active	1.48	10353.27	0.607	0.782	Active	Active	2.91	1.68	53.3	114	0.645	23.8	3930.87	107	0.683	tde	Active	1.3	
COc1ccc2cc([C@H](C)C(=O)OCC/C(SSCc3ccccc3)=C(\C)N(C)C=O)ccc2c1	Active	Active	0.987	8834.7	1.11	1.17	Active	Active	2.05	0.418	13.7	62.4	2.81	33.8	3307.75	24.7	2.76	tde	Active	5.05	
COc1ccc2cc([C@H](C)C(=O)OCC/C(SSCc3ccccc3)=C(\C)N(C=O)CC(=O)OC[C@H]3O[C@H](O)[C@H](O)[C@@H](O)[C@@H]3O)ccc2c1	Active	Active	0.755	13348.87	2.3	1.53	Active	Active	3.56	0.312	20.4	30.1	2.87	19.5	5669.45	24.1	3.71	tde	Active	3.39	
COc1ccc2cc([C@H](C)C(=O)O)ccc2c1 [NAPROXEN]				3812.35																	Cmax (in vivo [17]): 17100 ng/g; MRT (in vivo [18]): 1.41 h; Tmax (in vivo [19]): 0.75 h
